ChEMBL document CHEMBL3627695, “1-Benzyl-2-methyl-3-indolylmethylene barbituric acid derivatives: Anti-cancer agents that target nucleophosmin 1 (NPM1)” (Bioorg Med Chem, 2015)

Columns and labels:
[1] = tested on: CCRF-CEM; assay: Anticancer activity against human CCRF-CEM cells after 48 hrs by sulforhodamine B assay; type: functional
In short: (§1)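 NCI-60 human tumour cell line panel. Compounds dissolved in DMSO/H2O and tested at five 10-fold dilutions (10⁻⁴ M to 10⁻⁸ M) for 48 hr. GI50 is the molar concentration giving 50% reduction in net cell growth relative to cell numbers on day 0.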

[2] = tested on: HL-60(TB); assay: Anticancer activity against human HL-60(TB) cells after 48 hrs by sulforhodamine B assay; type: functional; conditions: HL-60, 48 h; in short: as §1
[3] = tested on: K562; assay: Anticancer activity against human K562 cells after 48 hrs by sulforhodamine B assay; type: functional; conditions: K562, 48 h; in short: as §1
[4] = Anticancer activity against human MOLT4 cells after 48 hrs by sulforhodamine B assay; type: functional; conditions: MOLT-4, 48 h; in short: as §1
[5] = Anticancer activity against human RPMI8226 cells after 48 hrs by sulforhodamine B assay; type: functional; conditions: RPMI-8226, 48 h; in short: as §1
[6] = tested on: SR; assay: Anticancer activity against human SR cells after 48 hrs by sulforhodamine B assay; type: functional
In short: (§2)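 NCI-60 panel protocol. Compounds were dissolved in DMSO/H2O and tested at five 10-fold concentrations (10⁻⁴ to 10⁻⁸ M) with 48 hr incubation. GI50 is the molar concentration giving a 50% reduction in net cell growth relative to cell numbers on day 0.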

[7] = tested on: A549; assay: Anticancer activity against human A549/ATCC cells after 48 hrs by sulforhodamine B assay; type: functional; conditions: A549, 48 h; in short: as §1
[8] = tested on: HOP-62; assay: Anticancer activity against human HOP62 cells after 48 hrs by sulforhodamine B assay; type: functional; conditions: HOP-62, 48 h; in short: as §1
[9] = Anticancer activity against human HOP92 cells after 48 hrs by sulforhodamine B assay; type: functional; conditions: HOP-92, 48 h; in short: as §1
[10] = tested on: NCI-H226; assay: Anticancer activity against human NCI-H226 cells after 48 hrs by sulforhodamine B assay; type: functional; conditions: NCI-H226, 48 h; in short: as §1
[11] = tested on: NCI-H322M; assay: Anticancer activity against human NCI-H322M cells after 48 hrs by sulforhodamine B assay; type: functional; in short: as §1
[12] = tested on: NCI-H460; assay: Anticancer activity against human NCI-H460 cells after 48 hrs by sulforhodamine B assay; type: functional; conditions: NCI-H460, 48 h; in short: as §1
[13] = tested on: NCI-H522; assay: Anticancer activity against human NCI-H522 cells after 48 hrs by sulforhodamine B assay; type: functional; conditions: NCI-H522, 48 h; in short: as §1
[14] = Anticancer activity against human COLO205 cells after 48 hrs by sulforhodamine B assay; type: functional; conditions: COLO 205, 48 h; in short: as §1
[15] = Anticancer activity against human HCC2998 cells after 48 hrs by sulforhodamine B assay; type: functional; conditions: HCC 2998, 48 h; in short: as §1
[16] = tested on: HCT-116; assay: Anticancer activity against human HCT116 cells after 48 hrs by sulforhodamine B assay; type: functional; conditions: HCT-116, 48 h; in short: as §1
[17] = tested on: HCT-15; assay: Anticancer activity against human HCT15 cells after 48 hrs by sulforhodamine B assay; type: functional; conditions: HCT-15, 48 h; in short: as §1
[18] = tested on: HT-29; assay: Anticancer activity against human HT-29 cells after 48 hrs by sulforhodamine B assay; type: functional; conditions: HT-29, 48 h; in short: as §1
[19] = tested on: KM12; assay: Anticancer activity against human KM12 cells after 48 hrs by sulforhodamine B assay; type: functional; conditions: KM12, 48 h; in short: as §1
[20] = tested on: SW-620; assay: Anticancer activity against human SW620 cells after 48 hrs by sulforhodamine B assay; type: functional; conditions: SW-620, 48 h; in short: as §2
[21] = tested on: SF-268; assay: Anticancer activity against human SF268 cells after 48 hrs by sulforhodamine B assay; type: functional; conditions: SF-268, 48 h; in short: as §1
[22] = Anticancer activity against human SF295 cells after 48 hrs by sulforhodamine B assay; type: functional; conditions: SF-295, 48 h; in short: as §1
[23] = Anticancer activity against human SF539 cells after 48 hrs by sulforhodamine B assay; type: functional; conditions: SF-539, 48 h; in short: as §1
[24] = tested on: SNB-19; assay: Anticancer activity against human SNB19 cells after 48 hrs by sulforhodamine B assay; type: functional; conditions: SNB-19, 48 h; in short: as §1
[25] = tested on: SNB-75; assay: Anticancer activity against human SNB75 cells after 48 hrs by sulforhodamine B assay; type: functional; conditions: SNB-75, 48 h; in short: as §1
[26] = tested on: U-251; assay: Anticancer activity against human U251 cells after 48 hrs by sulforhodamine B assay; type: functional; conditions: U-251, 48 h; in short: as §2
[27] = Anticancer activity against human LOXIMVI cells after 48 hrs by sulforhodamine B assay; type: functional; conditions: LOX IMVI; in short: as §1
[28] = tested on: Malme-3M; assay: Anticancer activity against human MALME-3M cells after 48 hrs by sulforhodamine B assay; type: functional; in short: as §1
[29] = tested on: M14; assay: Anticancer activity against human M14 cells after 48 hrs by sulforhodamine B assay; type: functional; conditions: M14, 48 h; in short: as §1
[30] = tested on: MDA-MB-435; assay: Anticancer activity against human MDA-MB-435 cells after 48 hrs by sulforhodamine B assay; type: functional; conditions: MDA-MB-435, 48 h; in short: as §1
[31] = tested on: SK-MEL-2; assay: Anticancer activity against human SK-MEL-2 cells after 48 hrs by sulforhodamine B assay; type: functional; conditions: SK-MEL-2, 48 h; in short: as §1
[32] = tested on: SK-MEL-28; assay: Anticancer activity against human SK-MEL-28 cells after 48 hrs by sulforhodamine B assay; type: functional; conditions: SK-MEL-28, 48 h; in short: as §1
[33] = tested on: SK-MEL-5; assay: Anticancer activity against human SK-MEL-5 cells after 48 hrs by sulforhodamine B assay; type: functional; conditions: SK-MEL-5, 48 h; in short: as §1
[34] = tested on: UACC-257; assay: Anticancer activity against human UACC257 cells after 48 hrs by sulforhodamine B assay; type: functional; conditions: UACC-257, 48 h; in short: as §2
[35] = tested on: IGROV-1; assay: Anticancer activity against human IGROV1 cells after 48 hrs by sulforhodamine B assay; type: functional; conditions: IGROV-1, 48 h; in short: as §1
[36] = tested on: OVCAR-3; assay: Anticancer activity against human OVCAR3 cells after 48 hrs by sulforhodamine B assay; type: functional; conditions: OVCAR-3, 48 h; in short: as §1
[37] = tested on: OVCAR-4; assay: Anticancer activity against human OVCAR4 cells after 48 hrs by sulforhodamine B assay; type: functional; conditions: OVCAR-4, 48 h; in short: as §1
[38] = tested on: OVCAR-5; assay: Anticancer activity against human OVCAR5 cells after 48 hrs by sulforhodamine B assay; type: functional; conditions: OVCAR-5, 48 h; in short: as §1
[39] = tested on: OVCAR-8; assay: Anticancer activity against human OVCAR8 cells after 48 hrs by sulforhodamine B assay; type: functional; conditions: OVCAR-8, 48 h; in short: as §1
[40] = Anticancer activity against human NCI-ADR-RES cells after 48 hrs by sulforhodamine B assay; type: functional; in short: as §1
[41] = tested on: SK-OV-3; assay: Anticancer activity against human SKOV3 cells after 48 hrs by sulforhodamine B assay; type: functional; conditions: SK-OV-3, 48 h; in short: as §1
[42] = tested on: 786-0; assay: Anticancer activity against human 786-0 cells after 48 hrs by sulforhodamine B assay; type: functional; conditions: 786-0, 48 h; in short: as §1
[43] = tested on: A498; assay: Anticancer activity against human A498 cells after 48 hrs by sulforhodamine B assay; type: functional; conditions: A498, 48 h; in short: as §1
[44] = tested on: ACHN; assay: Anticancer activity against human ACHN cells after 48 hrs by sulforhodamine B assay; type: functional; in short: as §1
[45] = tested on: CAKI-1; assay: Anticancer activity against human Caki1 cells after 48 hrs by sulforhodamine B assay; type: functional; conditions: CAKI-1, 48 h; in short: as §1
[46] = Anticancer activity against human RXF393 cells after 48 hrs by sulforhodamine B assay; type: functional; conditions: RXF 393, 48 h; in short: as §1
[47] = tested on: SN12C; assay: Anticancer activity against human SN12C cells after 48 hrs by sulforhodamine B assay; type: functional; in short: as §1
[48] = tested on: TK-10; assay: Anticancer activity against human TK10 cells after 48 hrs by sulforhodamine B assay; type: functional; conditions: TK-10, 48 h; in short: as §2
[49] = tested on: UO-31; assay: Anticancer activity against human UO31 cells after 48 hrs by sulforhodamine B assay; type: functional; conditions: UO-31, 48 h; in short: as §2
[50] = tested on: DU-145; assay: Anticancer activity against human DU145 cells after 48 hrs by sulforhodamine B assay; type: functional; conditions: DU-145, 48 h; in short: as §1
[51] = tested on: MCF7; assay: Anticancer activity against human MCF7 cells after 48 hrs by sulforhodamine B assay; type: functional; conditions: MCF7, 48 h; in short: as §1
[52] = tested on: MDA-MB-231; assay: Anticancer activity against human MDA-MB-231 cells after 48 hrs by sulforhodamine B assay; type: functional; conditions: MDA-MB-231, 48 h; in short: as §1
[53] = Anticancer activity against human Hs 578T cells after 48 hrs by sulforhodamine B assay; type: functional; in short: as §1
[54] = tested on: BT-549; assay: Anticancer activity against human BT549 cells after 48 hrs by sulforhodamine B assay; type: functional; conditions: BT-549, 48 h; in short: as §1
[55] = tested on: T47D; assay: Anticancer activity against human T47D cells after 48 hrs by sulforhodamine B assay; type: functional; in short: as §2
[56] = tested on: MDA-MB-468; assay: Anticancer activity against human MDA-MB-468 cells after 48 hrs by sulforhodamine B assay; type: functional; conditions: MDA-MB-468, 48 h; in short: as §1
[57] = Anticancer activity against human OCI-AML3 cells expressing mutant NPM1 assessed as apoptosis for 48 hrs by annexin-V and TO-PRO3 staining based flow cytometry; type: functional, cell-based; conditions: OCI-AML-3, 48 h
In short: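 OCI-AML3 cells (NPM1c+) in logarithmic growth, passaged 2–3 times weekly. Cells were exposed to the indicated compound concentrations for 48 hr, then stained with annexin V and TO-PRO 3. Percent apoptotic cells was read by flow cytometry. AP50 is the concentration at which 50% of cells undergo apoptosis.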

In the case of `Cc1c(C=C2C(=O)NC(=S)NC2=O)c2ccccc2n1Cc1ccccc1`, the GI50 [1] is reported as 590 nM, the GI50 [2] is reported as 290 nM and the GI50 [3] is reported as 1260 nM. The GI50 [4] was 1710 nM, the GI50 [5] was 350 nM and the GI50 [6] was 340 nM. For the same compound, the GI50 [7] was 1850 nM, the GI50 [8] was 1090 nM and the GI50 [9] was 400 nM. It also gave a GI50 [10] of 1880 nM, a GI50 [11] of 1630 nM and a GI50 [12] of 980 nM. It also gave a GI50 [13] of 1850 nM, a GI50 [14] of 1330 nM and a GI50 [15] of 1180 nM. It also gave a GI50 [16] of 890 nM, a GI50 [17] of 1300 nM and a GI50 [18] of 1370 nM. For the same compound, the GI50 [19] was 950 nM, the GI50 [20] was 1240 nM and the GI50 [21] was 1260 nM. For the same compound, the GI50 [22] was 930 nM, the GI50 [23] was 1140 nM and the GI50 [24] was 1310 nM. For the same compound, the GI50 [25] was 1510 nM, the GI50 [26] was 1160 nM and the GI50 [27] was 530 nM. It also gave a GI50 [28] of 2310 nM, a GI50 [29] of 1400 nM and a GI50 [30] of 1150 nM. It also gave a GI50 [31] of 2080 nM, a GI50 [32] of 1660 nM and a GI50 [33] of 1370 nM. The GI50 [34] was 1410 nM, the GI50 [35] was 970 nM and the GI50 [36] was 1180 nM. It also gave a GI50 [37] of 1240 nM, a GI50 [38] of 1750 nM and a GI50 [39] of 1130 nM. It also gave a GI50 [40] of 1890 nM, a GI50 [41] of 1890 nM and a GI50 [42] of 1580 nM. For the same compound, the GI50 [43] was 1560 nM, the GI50 [44] was 1370 nM and the GI50 [45] was 1570 nM. The GI50 [46] was 1230 nM, the GI50 [47] was 1150 nM and the GI50 [48] was 1470 nM. For the same compound, the GI50 [49] was 880 nM, the GI50 [50] was 1310 nM and the GI50 [51] was 700 nM. It also gave a GI50 [52] of 1340 nM, a GI50 [53] of 510 nM and a GI50 [54] of 1600 nM. It also gave a GI50 [55] of 1900 nM, a GI50 [56] of 510 nM and an AC50 [57] of 3.31 µM.

`N#Cc1ccc(Cn2cc(C=C3C(=O)NC(=O)NC3=O)c3ccccc32)cc1` showed an AC50 [57] greater than 20 µM.
